Only some compounds are listed: those with a hit (about 0.99% of all), similar ones and a draw of the others.
PME-1 inh = PME-1 (human) inhibition | hit rate 0.53% among 320,000 | inhibition, % at 5.9 µM | recombinant PME-1, FP-Rh probe fluorescence polarization | Q9Y570 | AID 2130;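 active = inhibition above the campaign mean of all compounds plus 3 SD, cut at about 26% in these data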;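 note: competitive labeling of PME-1 active site by serine hydrolase directed probe; 0% = PME-1 with DMSO and 100% = wells lacking PME-1 enzyme; inhibitors block probe labeling so polarization falls and inhibition rises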
Target sequence (Q9Y570 whole entry, looked up): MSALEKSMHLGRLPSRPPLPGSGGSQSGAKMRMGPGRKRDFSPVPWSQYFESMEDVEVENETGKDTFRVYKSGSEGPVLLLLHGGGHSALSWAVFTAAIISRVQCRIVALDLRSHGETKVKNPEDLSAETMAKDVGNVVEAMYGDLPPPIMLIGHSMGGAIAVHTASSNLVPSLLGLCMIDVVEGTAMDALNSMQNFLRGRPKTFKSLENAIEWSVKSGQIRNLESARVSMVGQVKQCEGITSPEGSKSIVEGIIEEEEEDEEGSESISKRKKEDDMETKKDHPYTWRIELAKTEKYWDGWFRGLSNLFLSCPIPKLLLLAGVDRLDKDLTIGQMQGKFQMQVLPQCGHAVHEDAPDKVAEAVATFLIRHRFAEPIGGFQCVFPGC
LYPLA1 counter = LYPLA1 (human) inhibition in PME1 counter-screen | O75608 | AID 2174 | recombinant LYPLA1, FP-Rh probe fluorescence polarization | inhibition, % at 5.9 µM | hit rate 0.16% among 320,000;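 active = inhibition above the mean of all tested compounds plus 3 SD, set per campaign, cut at about 14% in these data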;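 note: inhibitors block serine hydrolase probe labeling of LYPLA1 so polarization falls; 0% = enzyme with DMSO and 100% = wells lacking LYPLA1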
Fam108B counter = Fam108B inhibition, counter-screen for RBBP9 inhibitors | recombinant Fam108B, FP-Rh probe fluorescence polarization | inhibition, % at 9.51 µM | hit rate 0.33% among 300,000;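 active = inhibition above the screen mean inhibition plus 3 SD, computed separately per campaign, cut at about 18% in these data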;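 note: inhibitors lower polarization as less probe binds the enzyme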
LYPLA2 counter = LYPLA2 (human) inhibition in PME1 counter-screen | O95372 | recombinant LYPLA2, FP-Rh probe fluorescence polarization | inhibition, % at 5.9 µM | hit rate 0.38% among 320,000;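 active = inhibition above the screen-wide mean plus 3 SD, limit set per campaign, cut at about 26% in these data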;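 note: 0% = LYPLA2 with DMSO and 100% = wells lacking LYPLA2 enzyme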
RBBP9 inhibitor = human RBBP9 hydrolase inhibition; O75884; recombinant RBBP9, FP-Rh probe fluorescence polarization; inhibition, % at 7.94 µM; hit rate 0.2% among 220,000;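 active = inhibition above the campaign mean of all tested compounds plus 3 SD, cut at about 14% in these data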;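 note: plate controls were DMSO wells with RBBP9 for no effect and wells lacking RBBP9 protein for full effect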
Target sequence (O75884 whole entry, looked up): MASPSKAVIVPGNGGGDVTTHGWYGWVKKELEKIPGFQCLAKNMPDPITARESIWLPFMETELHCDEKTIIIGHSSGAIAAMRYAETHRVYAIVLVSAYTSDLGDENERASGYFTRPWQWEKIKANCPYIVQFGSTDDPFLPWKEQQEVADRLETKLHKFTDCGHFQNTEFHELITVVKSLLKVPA
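Controls: DMSO-treated enzyme wells and wells lacking RBBP9 | Material: RBBP9 protein | Technique: Fluorescence polarization | Replication: Single well per compound, no replicates | Buffer or medium: Tris-NaCl-Pluronic buffer, pH 8.0 | Timing: 30 min compound preincubation, 45 min probe labeling, 25 °C | Read-out basis: Percent inhibition from mP, scaled between DMSO and no-protein wells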
RBBP9 confirm = confirmation of human RBBP9 inhibitors. shares compounds with RBBP9 inhibitor. recombinant RBBP9, FP-Rh probe fluorescence polarization. inhibition, % at 7.94 µM. hit rate 36% among 410;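 active = inhibition above the hit cutoff derived for the primary screen, cut at about 15% in these data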;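 note: 0% = RBBP9 with DMSO and 100% = wells lacking RBBP9 protein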
Fam108b inh conf = Fam108b (mouse) hydrolase inhibition, confirmation assay | shares compounds with Fam108B counter | recombinant Fam108b, FP-Rh probe fluorescence polarization | inhibition, % at 9.51 µM | hit rate 44% among 930;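 active = inhibition above a limit from the primary screen, the mean over all compounds plus 3 SD, cut at about 19% in these data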;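 note: 0% = median of active Fam108b wells and 100% = catalytically dead S170A mutant; inhibitors free the probe so polarization falls as inhibition rises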
* hit, by the source's call; / = not tested or not shown.

SMILES	PME-1 inh	LYPLA1 counter	Fam108B counter	LYPLA2 counter	RBBP9 inhibitor	RBBP9 confirm	others
COc1ccc(OC)c(NC(=O)c2c(NC(=O)CCC(=O)O)sc3c2CCCCC3)c1	-2	-1	4	2	21*	7
Oc1ccc(NC(=S)N=Nc2c(O)[nH]c3ccccc23)cc1	15	2	8	6	16*	19*
CCN(C(=O)C1CCCCC1)c1nnc(-c2cccnc2)s1	-1	3	-1	4	14*	9
CC1(C)CC(=O)C2=C(C1)NC1=C(C(=O)c3ccccc31)C2c1cc([N+](=O)[O-])ccc1O (stereo not drawn)	15	-11	21*	-3	1	/	Fam108b inh conf=15
Cc1cc(=O)n2[nH]c(=O)c(N=Nc3ccccc3)c2[nH]1	-2	-1	3	5	16*	38*
Nc1nc(SCC(=O)N2CCCCCC2)[nH]c(=O)c1NC(=O)c1ccco1	0	1	2	-1	15*	64*
CO/N=C/C(=N\Nc1ccc(C)cc1)C(=O)c1ccc(OC)cc1	-6	-3	-8	-10	0	/
O=C(CN1CCN(c2ccccn2)CC1)Nc1ccc(F)cc1F	-2	1	1	-2	/	/
Cc1cccc(OCCCC(=O)Nc2ccc(N(C)C)cc2)c1	1	1	4	-5	18*	26*
Cc1c(Br)c(O)c(Br)c2sc(=O)oc12	18	-6	29*	0	25*	38*	Fam108b inh conf=1
O=C1C=CC(=O)N1CCNc1ncc(C(F)(F)F)cc1Cl	/	/	/	/	33*	31*
O=C(CCS(=O)(=O)c1ccc(Cl)cc1)NCCN1C(=O)S/C(=C\c2ccccc2F)C1=O	-7	-6	-1	1	-9	/
N#CC(C(=O)c1ccccc1)=C1SCCS1	0	-1	1	1	0	/
O=C1CCC(C(=O)Nc2cccc(Oc3ccccc3)c2)=NN1	-6	-3	3	4	-14	/
CC(=O)Nc1ccc(NC(=O)Nc2cccc(Cl)c2)cc1	16	-5	13	-5	/	/
O=C1c2ccccc2C(=O)N1/N=C/c1ccc(O)c(O)c1O	/	/	/	/	20*	45*
COc1cccc(CNc2ccc(N3CCCCC3)cc2)c1OC	-6	1	-6	5	14*	17*
COc1cc(-c2nc3ccccn3c2/N=C/c2ccc(F)cc2)ccc1O	-5	-3	9	-5	16*	11
O=C(CN1CCN(c2ccccn2)CC1)Nc1ccc(Cl)c(C(F)(F)F)c1	8	2	-5	3	0	/
CCCCCCCCN1[C@@H](CC(=O)O)c2cc(C(F)(F)F)ccc2S1(=O)=O	7	3	2	2	/	/
O=C(Nc1cc(Sc2ccccn2)cc([N+](=O)[O-])c1)c1cccc(F)c1	4	-8	21*	-9	-23	/	Fam108b inh conf=-5
Cc1cc(C)cc(N(C(=O)c2csnn2)C(C(=O)NC(C)(C)C)c2cccs2)c1 (stereo not drawn)	-6	-1	1	-2	15*	6
CCCCCCCCCCCCCCCC[N+](C)(C)CCN(Cc1ccc(OC)cc1)c1ncccn1	6	-1	22*	7	/	/	Fam108b inh conf=22*
O=C(C[n+]1ccc(-c2nnc3n2CCC3)cc1)c1ccc(Cl)c(Cl)c1	-4	-2	0	-3	-3	/
Cc1cc2oc(=O)ccc2cc1[N+](=O)[O-]	5	0	5	-8	/	/
SMILES	PME-1 inh	LYPLA1 counter	Fam108B counter	LYPLA2 counter	RBBP9 inhibitor	RBBP9 confirm	others
Cc1ccc(NC2=CC(=O)C(=O)c3ccccc32)cc1	15	3	12	3	6	/
Cc1c(C(=O)O)sc(S(=O)(=O)N2CCNCC2)c1C(=O)O	/	/	/	/	19*	6
NC(=O)c1ccc(N=C2C(=O)Nc3ccc([N+](=O)[O-])cc32)cc1	3	1	24*	9	1	/	Fam108b inh conf=4
CCc1cccc(NC(=O)c2ccc(CNc3c(N4CCCC4)c(=O)c3=O)cc2)c1	-3	0	0	2	-4	/
COC(=O)c1cccn(CC(=O)c2ccc(Cl)cc2Cl)c1=O	-2	1	3	2	-10	/
CSc1nc2ccc(NS(=O)(=O)c3ccc([N+](=O)[O-])cc3)cc2s1	-2	3	1	3	-5	/
Cc1c(O)ccc(/C(Cc2ccc3ccccc3n2)=N\O)c1O	50*	9	25*	15	41*	47*	Fam108b inh conf=29*
CC(CCc1ccccc1)NC(=O)COc1cc(F)ccc1[N+](=O)[O-] (stereo not drawn)	-1	1	-2	5	6	/
COCC(C)NC(C(=O)Nc1cccc(C(C)=O)c1)c1ccccc1 (stereo not drawn)	-2	-2	0	1	-4	/
FC(F)Oc1ccc(/C=N/c2c(-c3ccc(OC(F)F)cc3)nc3n2CCS3)cc1	4	4	3	-7	-1	/
CCC(=O)c1ccc(CCCCCC(=O)O)s1	7	0	0	-4	-11	/
NC(N)=N/N=C/c1ccc(OCc2ccc(Cl)cc2)cc1	3	-2	-3	4	19*	6
Cc1oc2c(c1C(=O)O)C(=O)c1ccccc1C2=O	4	0	3	1	-4	/
O=[N+]([O-])c1ccc(Sc2cccc[n+]2[O-])c2nonc12	/	/	/	/	19*	50*
CCc1ccc(OCC(=O)O/N=C(\N)c2cccnc2)cc1	-3	0	-2	3	15*	8
Oc1ccc(-c2cnns2)c(O)c1	2	1	2	3	41*	56*
CCOc1ccc(CN2CCN(Cc3cccn3-c3nccs3)CC2CCO)cc1 (stereo not drawn)	-2	0	0	-3	-10	/
COc1ccc(CNCCc2ccc(Cl)cc2)cc1OCc1ccccc1	0	0	2	4	-8	/
Cc1ccc(NC(=O)/C(C#N)=N/Nc2ccc(C(=O)O)cc2)c(C)c1	-5	0	-2	-4	3	/
Cc1noc(N)c1C1(O)C(=O)N(C(C)C)c2ccccc21 (stereo not drawn)	-4	-2	1	-6	16*	10
CC(OC(=O)COc1ccccc1Cc1ccccc1)C(=O)N(C)c1ccccc1 (stereo not drawn)	10	-2	1	5	/	/
Cc1ccc(NC(=S)N/N=C2\CC(C)(C)Oc3ccc(O)cc32)cc1	14	0	1	-2	17*	11
Cn1ncc(Br)c1NC(=O)CSc1ccc(Cl)cc1	0	-1	-3	8	18*	3
CC1(C)C2C(Cl)(Cl)C2(C)c2ccccc2N1C=O (stereo not drawn)	-1	-1	4	1	-3	/
O=C(NCCCn1ccnc1)c1cc2c(ccc3ccccc32)o1	1	1	-2	2	-4	/
NNC(=O)c1cc(-c2ccc(N)cc2)nc2ccc(Br)cc12	10	-6	5	-11	15*	69*
